The source of these data is ChEMBL document CHEMBL1165943, “Design and synthesis of new anticancer pyrimidines with multiple-kinase inhibitory effect” (Bioorg Med Chem, 2010).

Assay [1] concerns SR. Description: Cytotoxicity against human SR cells assessed as cell growth at 0.001 uM after 48 hrs by sulforhodamine B assay. It is filed as functional. The note with it: read-out: Activity.
For assay [2], the system named is SR. Description: Cytotoxicity against human SR cells assessed as cell growth at 0.01 uM after 48 hrs by sulforhodamine B assay. Format: functional. The note with it: read-out: Activity.
In assay [3] the test system is MCF7. Description: Cytotoxicity against human MCF7 cells assessed as cell growth at 0.001 uM after 48 hrs by sulforhodamine B assay. It is filed as functional. The note with it: MCF7, 48 h, read-out: Activity.
The next assay has as its system RXF 393. Description: Cytotoxicity against human RXF393 cells assessed as cell growth at 0.001 uM after 48 hrs by sulforhodamine B assay. Format: functional. The note with it: RXF 393, 48 h, read-out: Activity.
In assay [4] the test system is NCI-H226. As to the kind of experiment: Cytotoxicity against human NCI-H226 cells assessed as cell growth at 10 uM after 48 hrs by sulforhodamine B assay. It is filed as functional. The following applies: NCI-H226, 48 h, read-out: Activity.
For assay [5], the system named is CCRF-CEM. As to the kind of experiment: Growth inhibition of human CCRF-CEM cells after 48 hrs by sulforhodamine B assay. It is filed as functional. A digest of the protocol: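 Five-dose SRB assay. Cells in RPMI 1640 with 5% FBS and 2 mM L-glutamine were seeded at 5,000–40,000 cells/well, with a TCA-fixed time-zero plate (Tz) taken at 24 h. Compound stocks were in DMSO, serially diluted 10-fold or ½-log to five concentrations, and incubated 48 h at 37 °C. Plates were stained with SRB and read at 515 nm. IC₅₀ was taken where [(Ti−Tz)/(C−Tz)]×100 = 50.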

A further assay concerns SN12C. As to the kind of experiment: Cytotoxicity against human SN12C cells assessed as cell growth at 10 uM after 48 hrs by sulforhodamine B assay. The following applies: read-out: Activity. It is filed as functional.
Assay [6] deals with CCRF-CEM. Description: Cytotoxicity against human CCRF-CEM cells assessed as cell growth at 0.01 uM after 48 hrs by sulforhodamine B assay. It is filed as functional. The note with it: read-out: Activity.
Assay [7] can be described thus: Cytotoxicity against human RPMI8266 cells assessed as cell growth at 1 uM after 48 hrs by sulforhodamine B assay. Format: functional. The following applies: read-out: Activity.
The next assay has as its system HOP-92. Description: Cytotoxicity against human HOP92 cells assessed as cell growth at 10 uM after 48 hrs by sulforhodamine B assay. Format: functional. The note with it: HOP-92, 48 h, read-out: Activity.
For assay [8], the system named is SR. As to the kind of experiment: Cytotoxicity against human SR cells assessed as cell growth at 10 uM after 48 hrs by sulforhodamine B assay. It is filed as functional. The following applies: read-out: Activity.
The subject of assay [9] is SK-MEL-28. Description: Cytotoxicity against human SK-MEL-28 cells assessed as cell growth at 10 uM after 48 hrs by sulforhodamine B assay. It is filed as functional. The following applies: SK-MEL-28, 48 h, read-out: Activity.
The subject of assay [10] is SK-MEL-28. As to the kind of experiment: Cytotoxicity against human SK-MEL-28 cells assessed as cell growth at 100 nM after 48 hrs by sulforhodamine B assay. Format: functional. The following applies: SK-MEL-28, 48 h, read-out: Activity.
Assay [11] deals with CCRF-CEM. Description: Cytotoxicity against human CCRF-CEM cells assessed as cell growth at 0.001 uM after 48 hrs by sulforhodamine B assay. Format: functional. The following applies: read-out: Activity.
For assay [12], the system named is CCRF-CEM. As to the kind of experiment: Cytotoxicity against human CCRF-CEM cells assessed as cell growth at 1 uM after 48 hrs by sulforhodamine B assay. The note with it: read-out: Activity. It is filed as functional.
Assay [13] concerns HCC 2998. Description: Cytotoxicity against human HCC2998 cells assessed as cell growth at 10 uM after 48 hrs by sulforhodamine B assay. It is filed as functional. The following applies: HCC 2998, 48 h, read-out: Activity.
The test system of assay [14] is HCC 2998. Description: Cytotoxicity against human HCC2998 cells assessed as cell growth at 1 uM after 48 hrs by sulforhodamine B assay. It is filed as functional. The following applies: HCC 2998, 48 h, read-out: Activity.
The subject of assay [15] is MCF7. Description: Cytotoxicity against human MCF7 cells assessed as cell growth at 100 nM after 48 hrs by sulforhodamine B assay. The note with it: MCF7, 48 h, read-out: Activity. Format: functional.
Assay [16] has as its system SK-MEL-28. Description: Cytotoxicity against human SK-MEL-28 cells assessed as cell growth at 1 uM after 48 hrs by sulforhodamine B assay. Format: functional. The following applies: SK-MEL-28, 48 h, read-out: Activity.
Assay [17] concerns MCF7. Description: Cytotoxicity against human MCF7 cells assessed as cell growth at 10 uM after 48 hrs by sulforhodamine B assay. Format: functional. The note with it: MCF7, 48 h, read-out: Activity.
Assay [18] has as its system NCI-H226. Description: Growth inhibition of human NCI-H226 cells after 48 hrs by sulforhodamine B assay. It is filed as functional. The following applies: NCI-H226, 48 h. A digest of the protocol:
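Cells grown in RPMI 1640 with 5% FBS and 2 mM L-glutamine, seeded at 5,000–40,000 cells/well according to doubling time. After 24 h, time-zero plates are TCA-fixed. Five concentrations (10-fold or ½log dilutions, DMSO stocks) are applied for 48 h at 37 °C, 5% CO₂. Cells are TCA-fixed, SRB-stained and read at 515 nm. IC₅₀ is taken from [(Ti−Tz)/(C−Tz)]×100 = 50.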

For assay [19], the target named is Serine/threonine-protein kinase Chk1 (Homo sapiens) (UniProt O14757). Description: Inhibition of CHK1 at 10 uM by HotSpot assay.
The target of assay [20] is Tyrosine-protein kinase Lyn (Homo sapiens) (UniProt P07948). Description: Inhibition of LYN at 10 uM by HotSpot assay.
For assay [21], the target named is RAC-alpha serine/threonine-protein kinase (Homo sapiens) (UniProt P31749). Description: Inhibition of AKT1 at 10 uM by HotSpot assay.
The target in assay [22] is BDNF/NT-3 growth factors receptor (Homo sapiens) (UniProt Q16620). Description: Inhibition of NTRK2 at 10 uM by HotSpot assay.
Assay [23] addresses Tyrosine-protein kinase Lck (Homo sapiens) (UniProt P06239). Description: Inhibition of LCK at 10 uM by HotSpot assay.
Assay [24] concerns the target Proto-oncogene tyrosine-protein kinase receptor Ret (Homo sapiens) (UniProt P07949). Description: Inhibition of RET at 10 uM by HotSpot assay.
The target in assay [25] is Vascular endothelial growth factor receptor 2 (Homo sapiens) (UniProt P35968). Description: Inhibition of KDR at 10 uM by HotSpot assay.
Assay [26] deals with Inhibitor of nuclear factor kappa-B kinase subunit beta (Homo sapiens) (UniProt O14920). As to the kind of experiment: Inhibition of IKK-beta at 10 uM by HotSpot assay.
For assay [27], the target named is Mast/stem cell growth factor receptor Kit (Homo sapiens) (UniProt P10721). As to the kind of experiment: Inhibition of c-Kit at 10 uM by HotSpot assay.
Chain of Mast/stem cell growth factor receptor Kit (Homo sapiens) (P10721 whole entry): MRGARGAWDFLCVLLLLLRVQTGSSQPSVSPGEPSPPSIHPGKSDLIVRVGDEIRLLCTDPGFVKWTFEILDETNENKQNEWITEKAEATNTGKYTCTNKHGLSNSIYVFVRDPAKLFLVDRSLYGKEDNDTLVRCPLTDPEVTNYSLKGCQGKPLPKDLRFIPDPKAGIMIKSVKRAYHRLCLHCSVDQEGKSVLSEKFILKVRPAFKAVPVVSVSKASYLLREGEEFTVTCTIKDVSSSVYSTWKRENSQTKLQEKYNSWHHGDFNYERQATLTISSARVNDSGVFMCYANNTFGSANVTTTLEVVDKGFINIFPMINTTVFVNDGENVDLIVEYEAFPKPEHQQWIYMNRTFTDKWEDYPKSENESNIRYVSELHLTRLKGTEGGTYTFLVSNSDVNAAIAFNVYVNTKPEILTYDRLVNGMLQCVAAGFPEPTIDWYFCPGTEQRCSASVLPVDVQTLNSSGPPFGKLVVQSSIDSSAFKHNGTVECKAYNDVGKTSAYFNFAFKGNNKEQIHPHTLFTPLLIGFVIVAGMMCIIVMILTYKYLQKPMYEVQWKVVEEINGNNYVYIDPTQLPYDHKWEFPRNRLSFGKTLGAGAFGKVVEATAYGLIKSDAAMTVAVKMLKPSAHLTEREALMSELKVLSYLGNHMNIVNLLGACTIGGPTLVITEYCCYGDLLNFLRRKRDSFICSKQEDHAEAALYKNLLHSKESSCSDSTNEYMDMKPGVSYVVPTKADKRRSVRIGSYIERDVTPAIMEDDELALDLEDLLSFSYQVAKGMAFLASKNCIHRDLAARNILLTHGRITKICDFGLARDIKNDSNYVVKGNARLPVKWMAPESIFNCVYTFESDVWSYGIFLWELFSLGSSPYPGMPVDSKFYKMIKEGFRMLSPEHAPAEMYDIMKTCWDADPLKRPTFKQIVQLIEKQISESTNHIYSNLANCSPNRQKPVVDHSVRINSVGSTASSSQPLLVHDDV
Assay [28] concerns the target Rho-associated protein kinase 1 (Homo sapiens) (UniProt Q13464). Description: Inhibition of ROCK1 at 10 uM by HotSpot assay.
In assay [29] the target is Myotonin-protein kinase (Homo sapiens) (UniProt Q09013). As to the kind of experiment: Inhibition of DMPK at 10 uM by HotSpot assay.
Assay [30] has as its target Angiopoietin-1 receptor (Homo sapiens) (UniProt Q02763). Description: Inhibition of TIE2 at 10 uM by HotSpot assay.
Assay [31] has as its target Tyrosine-protein kinase Fyn (Homo sapiens) (UniProt P06241). Description: Inhibition of FYN at 10 uM by HotSpot assay.
For assay [32], the target named is Cyclin-dependent kinase 2/cyclin E1 (Homo sapiens) (UniProt P24864+P24941). Description: Inhibition of CDK2/Cyclin E at 10 uM by HotSpot assay. It is filed as protein-complex assay.
Assay [33] addresses Focal adhesion kinase 1 (Homo sapiens) (UniProt Q05397). As to the kind of experiment: Inhibition of PTK2 at 10 uM by HotSpot assay.
Assay [34] addresses Serine/threonine-protein kinase pim-1 (Homo sapiens) (UniProt P11309). As to the kind of experiment: Inhibition of PIM1 at 10 uM by HotSpot assay.
The mark [35] stands for this setting: read-out: LC50 (the source's name).

Bounds are passed on as bounds.

Chain of Proto-oncogene tyrosine-protein kinase receptor Ret (Homo sapiens) (P07949 whole entry): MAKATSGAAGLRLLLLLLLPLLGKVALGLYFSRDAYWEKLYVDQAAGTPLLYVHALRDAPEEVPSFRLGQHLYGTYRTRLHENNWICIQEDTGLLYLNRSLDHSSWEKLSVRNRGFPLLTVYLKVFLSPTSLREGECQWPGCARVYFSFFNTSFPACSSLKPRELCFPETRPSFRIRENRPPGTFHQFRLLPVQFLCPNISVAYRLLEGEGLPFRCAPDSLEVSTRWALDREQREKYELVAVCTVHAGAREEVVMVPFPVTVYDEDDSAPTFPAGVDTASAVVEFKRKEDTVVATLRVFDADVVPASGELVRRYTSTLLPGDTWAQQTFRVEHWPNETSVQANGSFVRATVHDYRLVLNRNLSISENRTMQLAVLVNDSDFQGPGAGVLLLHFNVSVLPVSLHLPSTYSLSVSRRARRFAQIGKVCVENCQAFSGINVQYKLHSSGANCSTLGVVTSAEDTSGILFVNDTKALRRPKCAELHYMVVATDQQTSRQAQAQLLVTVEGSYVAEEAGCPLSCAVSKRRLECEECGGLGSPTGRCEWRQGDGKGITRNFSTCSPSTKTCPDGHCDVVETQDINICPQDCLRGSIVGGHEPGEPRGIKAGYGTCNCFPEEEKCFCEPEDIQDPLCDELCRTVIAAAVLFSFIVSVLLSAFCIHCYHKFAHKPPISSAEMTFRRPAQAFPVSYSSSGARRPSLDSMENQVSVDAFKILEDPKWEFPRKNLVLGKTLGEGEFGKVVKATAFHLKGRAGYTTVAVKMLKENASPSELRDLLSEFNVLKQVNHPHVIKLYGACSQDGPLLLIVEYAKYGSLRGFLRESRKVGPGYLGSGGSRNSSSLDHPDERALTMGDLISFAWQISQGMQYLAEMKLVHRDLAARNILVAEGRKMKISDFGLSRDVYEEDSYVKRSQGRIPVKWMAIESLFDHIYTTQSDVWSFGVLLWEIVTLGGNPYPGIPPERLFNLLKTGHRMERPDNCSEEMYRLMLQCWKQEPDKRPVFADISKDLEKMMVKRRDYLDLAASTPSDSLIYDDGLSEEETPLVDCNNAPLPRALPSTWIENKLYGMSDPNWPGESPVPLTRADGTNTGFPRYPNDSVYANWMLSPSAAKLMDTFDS
Chain of Angiopoietin-1 receptor (Homo sapiens) (Q02763 whole entry): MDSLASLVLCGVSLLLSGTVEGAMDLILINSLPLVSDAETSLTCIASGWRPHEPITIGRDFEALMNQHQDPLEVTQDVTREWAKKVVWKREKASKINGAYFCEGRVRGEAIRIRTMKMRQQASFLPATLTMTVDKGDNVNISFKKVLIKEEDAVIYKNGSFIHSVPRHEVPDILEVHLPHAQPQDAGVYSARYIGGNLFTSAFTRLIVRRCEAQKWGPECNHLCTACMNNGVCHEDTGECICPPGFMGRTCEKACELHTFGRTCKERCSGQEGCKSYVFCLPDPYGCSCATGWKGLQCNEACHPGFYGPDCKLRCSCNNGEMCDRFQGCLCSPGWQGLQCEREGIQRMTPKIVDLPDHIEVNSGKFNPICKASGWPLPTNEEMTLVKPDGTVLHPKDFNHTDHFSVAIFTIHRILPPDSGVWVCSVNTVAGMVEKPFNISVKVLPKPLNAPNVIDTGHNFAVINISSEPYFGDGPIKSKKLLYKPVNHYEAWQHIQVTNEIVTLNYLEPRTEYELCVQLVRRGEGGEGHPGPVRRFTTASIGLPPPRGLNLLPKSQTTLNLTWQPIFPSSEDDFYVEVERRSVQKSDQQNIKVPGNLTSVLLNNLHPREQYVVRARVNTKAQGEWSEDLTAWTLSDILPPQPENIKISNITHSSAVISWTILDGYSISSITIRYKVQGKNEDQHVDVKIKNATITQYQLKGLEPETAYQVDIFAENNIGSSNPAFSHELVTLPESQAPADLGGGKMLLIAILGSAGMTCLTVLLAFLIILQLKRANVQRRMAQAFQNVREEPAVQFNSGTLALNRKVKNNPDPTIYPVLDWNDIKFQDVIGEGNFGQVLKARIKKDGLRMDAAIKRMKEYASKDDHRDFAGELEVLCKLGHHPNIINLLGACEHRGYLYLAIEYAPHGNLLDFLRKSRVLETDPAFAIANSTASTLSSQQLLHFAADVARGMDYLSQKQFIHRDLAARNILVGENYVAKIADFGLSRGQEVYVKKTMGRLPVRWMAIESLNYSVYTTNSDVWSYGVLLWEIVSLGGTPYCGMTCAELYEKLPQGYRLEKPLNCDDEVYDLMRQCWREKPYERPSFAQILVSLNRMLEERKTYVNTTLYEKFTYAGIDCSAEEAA
Chain of Tyrosine-protein kinase Fyn (Homo sapiens) (P06241 2-537 limits assumed): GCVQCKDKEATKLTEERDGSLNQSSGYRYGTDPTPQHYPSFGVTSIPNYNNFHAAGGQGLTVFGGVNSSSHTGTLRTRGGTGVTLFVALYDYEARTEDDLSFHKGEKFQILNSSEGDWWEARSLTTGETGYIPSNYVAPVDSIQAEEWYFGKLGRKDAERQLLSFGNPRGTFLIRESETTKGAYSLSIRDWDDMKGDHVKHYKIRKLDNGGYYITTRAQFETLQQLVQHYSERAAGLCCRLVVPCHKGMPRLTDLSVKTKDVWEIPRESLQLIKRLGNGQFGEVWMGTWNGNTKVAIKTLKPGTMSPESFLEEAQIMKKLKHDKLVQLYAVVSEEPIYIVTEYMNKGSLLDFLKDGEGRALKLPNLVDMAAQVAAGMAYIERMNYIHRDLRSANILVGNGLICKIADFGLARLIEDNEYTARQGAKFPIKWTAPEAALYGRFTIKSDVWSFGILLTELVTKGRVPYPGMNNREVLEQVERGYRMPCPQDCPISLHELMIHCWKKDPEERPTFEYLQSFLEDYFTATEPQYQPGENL
Chain of Rho-associated protein kinase 1 (Homo sapiens) (Q13464 2-1354 limits assumed): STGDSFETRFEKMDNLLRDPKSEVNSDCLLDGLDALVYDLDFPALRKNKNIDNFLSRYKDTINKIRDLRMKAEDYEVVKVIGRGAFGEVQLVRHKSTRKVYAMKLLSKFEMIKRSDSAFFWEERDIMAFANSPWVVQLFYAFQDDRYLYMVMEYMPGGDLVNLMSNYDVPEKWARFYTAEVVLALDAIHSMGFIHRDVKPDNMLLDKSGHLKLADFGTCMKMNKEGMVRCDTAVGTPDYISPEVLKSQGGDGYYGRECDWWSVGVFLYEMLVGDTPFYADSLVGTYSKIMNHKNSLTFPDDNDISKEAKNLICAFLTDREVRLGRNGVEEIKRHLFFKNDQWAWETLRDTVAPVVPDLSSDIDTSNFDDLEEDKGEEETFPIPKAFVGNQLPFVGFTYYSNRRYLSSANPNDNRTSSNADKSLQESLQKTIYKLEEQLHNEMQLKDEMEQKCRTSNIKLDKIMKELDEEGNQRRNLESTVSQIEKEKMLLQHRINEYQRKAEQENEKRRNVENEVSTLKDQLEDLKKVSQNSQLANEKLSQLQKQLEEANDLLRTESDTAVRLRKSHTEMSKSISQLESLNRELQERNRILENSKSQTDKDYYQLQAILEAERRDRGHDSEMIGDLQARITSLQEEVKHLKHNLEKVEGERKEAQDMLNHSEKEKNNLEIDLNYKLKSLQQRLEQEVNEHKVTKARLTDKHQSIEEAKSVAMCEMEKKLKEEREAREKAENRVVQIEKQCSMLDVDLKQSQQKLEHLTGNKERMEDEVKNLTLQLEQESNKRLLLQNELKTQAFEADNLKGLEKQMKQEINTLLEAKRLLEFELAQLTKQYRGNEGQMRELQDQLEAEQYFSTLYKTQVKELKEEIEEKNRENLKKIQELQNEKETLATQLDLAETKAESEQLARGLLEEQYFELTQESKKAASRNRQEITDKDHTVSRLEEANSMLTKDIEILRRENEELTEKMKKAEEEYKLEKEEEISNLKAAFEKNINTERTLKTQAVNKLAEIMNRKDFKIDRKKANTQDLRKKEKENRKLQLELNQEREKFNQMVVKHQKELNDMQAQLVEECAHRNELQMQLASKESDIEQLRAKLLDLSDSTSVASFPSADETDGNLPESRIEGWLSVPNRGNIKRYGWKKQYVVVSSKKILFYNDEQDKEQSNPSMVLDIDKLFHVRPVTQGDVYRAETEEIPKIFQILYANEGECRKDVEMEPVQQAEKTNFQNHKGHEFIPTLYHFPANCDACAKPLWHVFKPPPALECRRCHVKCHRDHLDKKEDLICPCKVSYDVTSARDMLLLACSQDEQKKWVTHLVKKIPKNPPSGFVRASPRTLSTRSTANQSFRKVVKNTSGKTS

Regarding `CC(=O)c1ccccc1-c1ccc(-c2ccnc(NC(=O)Nc3cc(N4CCOCC4)cc(C(F)(F)F)c3)n2)cn1`, the growth at 0.001 µM in the assay with SR [1] is 94%; in the assay on MCF7 [3], 94%; with RXF 393, 101%; with CCRF-CEM [11], 98%. Also, the growth at 0.01 µM in the assay with SR [2] stood at 89%; in the assay with CCRF-CEM [6] it was 102%. Moreover, the growth at 10 µM was 71% in the assay with NCI-H226 [4]; 79% in the assay on SN12C; 20% in the assay with HOP-92; 107% in the assay with SR [8]; 93% in the assay on SK-MEL-28 [9]; 135% in the assay with HCC 2998 [13]. Also, the growth at 10 µM in the assay with MCF7 [17] was found to be 70%. Besides, the GI50 with CCRF-CEM [5] and in the assay with NCI-H226 [18] was greater than 100 µM in each case. In addition, the TGI in the assay on CCRF-CEM [5] and with NCI-H226 [18] was greater than 100 µM throughout. In addition, the CC50 in the assay on CCRF-CEM [5] (setting [35]) and with NCI-H226 [18] (setting [35]) was greater than 100 µM throughout. The growth at 1 µM in [7] was 78%; in the assay on CCRF-CEM [12], 93%; in the assay on HCC 2998 [14], 114%; in the assay with SK-MEL-28 [16], 4%. Besides, the growth at 0.1 µM with SK-MEL-28 [10] stood at 92%; in the assay on MCF7 [15], 100%.
Turning to `CC(=O)Nc1cccc(-c2ccc(-c3ccnc(NC(=O)Nc4cc(C(F)(F)F)cc(C(F)(F)F)c4)n3)cn2)c1.Cl`, the inhibition in assay [19] was less than 50%; in assay [20], less than 50%; in assay [21], less than 50%; in assay [22], less than 50%; in [23] it was 70%; in assay [24], less than 50%. In addition, the inhibition is 50% in assay [25]; less than 50% in assay [26]; less than 50% in assay [27]; less than 50% in assay [28]; less than 50% in assay [29]; less than 50% in assay [30]. Besides, the inhibition in assay [31] was 50%; in assay [32] it was less than 50%; in assay [33], less than 50%; in [34], 60%.
